High-throughput results from PubChem BioAssay.
Apaf-1 act = activators of human Apaf-1 apoptosome, primary screen, biochemical, DEVD-Rh110 fluorescence, uHTS. Apoptotic protease-activating factor 1 (Homo sapiens), O14727. Apaf-1 apoptosome caspase-3 activation; stronger effect = lower value. activity change, negative = activation, % at 20 µM. 330,000 tested, 0.31% active. AID 489031, 2010;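 active = activity change at or below -40% at 20 µM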
Target sequence (O14727 whole entry, looked up): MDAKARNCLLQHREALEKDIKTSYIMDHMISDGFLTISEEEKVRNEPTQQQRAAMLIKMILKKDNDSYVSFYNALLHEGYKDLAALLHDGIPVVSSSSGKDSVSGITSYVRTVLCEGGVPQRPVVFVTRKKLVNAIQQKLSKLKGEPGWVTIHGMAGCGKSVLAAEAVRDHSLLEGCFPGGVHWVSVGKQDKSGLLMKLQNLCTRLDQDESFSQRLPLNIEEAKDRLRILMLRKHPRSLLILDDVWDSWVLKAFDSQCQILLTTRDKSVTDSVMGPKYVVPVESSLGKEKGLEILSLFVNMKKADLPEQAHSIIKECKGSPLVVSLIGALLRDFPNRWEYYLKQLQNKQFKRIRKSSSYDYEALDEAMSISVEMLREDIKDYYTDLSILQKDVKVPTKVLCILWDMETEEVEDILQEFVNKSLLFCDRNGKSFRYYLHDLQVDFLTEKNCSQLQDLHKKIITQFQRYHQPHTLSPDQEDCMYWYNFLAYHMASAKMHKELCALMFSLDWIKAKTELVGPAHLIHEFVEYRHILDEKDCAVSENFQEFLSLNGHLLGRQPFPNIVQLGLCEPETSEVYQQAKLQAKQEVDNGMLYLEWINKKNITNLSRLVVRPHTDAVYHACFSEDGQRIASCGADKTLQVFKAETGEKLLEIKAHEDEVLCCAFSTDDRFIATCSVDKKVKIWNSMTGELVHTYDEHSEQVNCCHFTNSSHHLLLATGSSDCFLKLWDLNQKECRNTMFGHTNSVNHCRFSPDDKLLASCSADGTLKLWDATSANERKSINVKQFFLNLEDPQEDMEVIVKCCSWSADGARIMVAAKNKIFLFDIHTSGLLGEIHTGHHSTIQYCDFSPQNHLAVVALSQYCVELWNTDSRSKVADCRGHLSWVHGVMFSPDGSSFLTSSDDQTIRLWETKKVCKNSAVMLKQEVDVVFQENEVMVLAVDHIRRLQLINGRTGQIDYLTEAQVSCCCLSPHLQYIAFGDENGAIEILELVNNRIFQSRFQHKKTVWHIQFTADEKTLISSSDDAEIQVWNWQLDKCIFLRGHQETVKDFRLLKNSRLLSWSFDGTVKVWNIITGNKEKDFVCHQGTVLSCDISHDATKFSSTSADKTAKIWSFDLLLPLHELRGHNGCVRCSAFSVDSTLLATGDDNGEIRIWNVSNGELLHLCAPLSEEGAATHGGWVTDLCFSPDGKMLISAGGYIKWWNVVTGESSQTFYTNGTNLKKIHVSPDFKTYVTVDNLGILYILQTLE
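Assay system – biochemical Apaf-1 apoptosome reconstitution · Medium – 20 mM HEPES buffer, pH 7.5, containing CHAPS and BSA · Incubation – 30 min preincubation, 50 min reaction, room temperature · Measured by – Caspase-3-released Rh110 fluorescence, 540 nm emission, 480 nm excitation · Read-out – Caspase-3 cleavage activity downstream of Apaf-1 activation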
Rh110 act interf = Rh110 fluorescence interference by putative Apaf-1 activators, confirmation, artefact control for Apaf-1 activator project, biochemical, 20 µM | quenched caspase reaction, Ex480/Em540 | fluorescence interference (activity change), % at 20 µM, hits read low | 980 tested, under 10 active | shares compounds with Apaf-1 act;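 active = mean activity change at or below -40% when tested at 20 µM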
Apaf-1 act conf = Apaf-1 activators, single-dose retest, confirmation, biochemical, fluorescence, DEVD-Rh110, 20 µM; 980 tested, 5% active; activity change, negative = activation, % at 20 µM; reconstituted apoptosome caspase-3 activity; stronger effect = lower value; shares compounds with Apaf-1 act;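 active = mean activity change at or below -40%, meaning activation of 40% or more, at 20 µM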
Numbers without * were called inactive. Not all results are given here.

SMILES	Apaf-1 act	others
CCN(CC)c1nc(OCCNC(=O)Nc2ccccc2)nc(N(CC)CC)n1	-52*	Rh110 act interf=-2;Apaf-1 act conf=17
CCC[C@@H](CN1CCC[C@H]1CN1C(N)=NC[C@H]1CC(C)C)N1C[C@@H](Cc2ccccc2)N(CCc2ccc(Cl)c(Cl)c2)C1=N	68
Cc1ccc(C)c(S(=O)(=O)c2c(C)cc(C)nc2Cl)c1	-303*	Rh110 act interf=1;Apaf-1 act conf=8
Nc1scc2c(C(=O)N/N=C/c3ccc(Cl)cc3)nn(-c3ccccc3)c(=O)c12	42
COc1ccc(/C=N/Nc2cc(N(C)C)nc(N(C)C)n2)cc1	97
CCC1CCCCN1CCCNC(=O)CC1Oc2ccc(C)cc2NC1=O (stereo not drawn)	-93*	Rh110 act interf=8;Apaf-1 act conf=11
CCN(CC(=O)Nc1ccccc1C(F)(F)F)C(=O)c1ccccc1SCC(=O)N1CCCC1	43
CC(C)(C)c1ccc(C(=O)NNC(=S)NCc2ccco2)cc1	-41*	Rh110 act interf=6;Apaf-1 act conf=14
CCNC(=S)SCCOc1ccc(C)cc1	-127*	Rh110 act interf=12;Apaf-1 act conf=20
O=C(C[C@H]1C[C@H](C(=O)N2CCOCC2)[C@@]2(CCC3CCCC3)c3[nH]c4ccc(Cl)cc4c3CCN2C1=O)NCCCn1ccnc1	58
CCN1C(=NCCc2ccccn2)N[C@@H](c2cccc(C(F)(F)F)c2)C(C(=O)OC)=C1C	-114*	Rh110 act interf=13;Apaf-1 act conf=9
O=c1[nH]c(=O)c2nc3c4ccccc4c4ccccc4c3nc2[nH]1	-43*	Rh110 act interf=6;Apaf-1 act conf=-19
CCn1cc(C(=O)NCCCOC)c(=O)c2cc(S(=O)(=O)N(C)C)ccc21	-303*	Rh110 act interf=-5;Apaf-1 act conf=8
O=C(N/N=C/c1ccc(-c2ccccc2[N+](=O)[O-])o1)[C@H]1C[C@@H]1c1ccccc1	68
COc1cccc(-c2sc3ccccc3c2-c2ccc(OCCN(C)C)cc2)c1	76
CCOC(=O)c1ccc(N2CSC3=C(C#N)C(c4ccc(OC)cc4OC)CC(=O)N3C2)cc1 (stereo not drawn)	50
COc1ccccc1C(=O)Nc1ccc(Oc2nnc(-c3ccc(C)cc3)c3ccccc23)cc1	40
CCCN(CC(=O)Nc1ccccc1OC)C(=O)CSc1ccc(Br)cc1C	57
COc1cc2[nH]c(C(=O)NN)c(N)c2cc1OC	48
COc1ccccc1NC(=S)Nc1cccc2cnccc12	97
CCN(CC(=O)Nc1ccc2c(c1)OCCO2)C(=O)/C=C/c1ccc(OC)cc1OC	64
C#CCOCCOCCOCCNc1nc(N2CCN(C(=O)C([C@@H](C)CC)n3cc(C(N)COC(=O)C(F)(F)F)nn3)CC2)nc(N2CCN(C(=O)[C@H](Cc3cc4ccccc4[nH]3)n3cc(C(N)CO)nn3)CC2)n1 (stereo partly drawn)	49
COc1ccc(N=CC2=C(Nc3ccc(OC)cc3)c3c(C)nn(-c4ccccn4)c3CC2)cc1	93
O=C1C(O)=C(O)C(=O)c2ccccc21	92
CCN1CCCC1CNC(=O)c1cc2c(-c3ccc(Cl)cc3)nn(C)c2s1 (stereo not drawn)	49
SMILES	Apaf-1 act	others
O=C(NNc1cc(N2CCOCC2)nc(N2CCOCC2)n1)c1ccc([N+](=O)[O-])cc1	97
Cc1ccc(NC(=O)CC(C)N2CCCC2)cc1 (stereo not drawn)	-79*	Rh110 act interf=10;Apaf-1 act conf=13
O=C(Cc1cc(=O)[nH][nH]1)N/N=C/c1ccccc1Cl	77
O=C1Cc2cc(S(=O)(=O)N3CCNCC3)ccc2N1	40
COC(=O)C1=C(C)N(Cc2ccccc2)C(=NCc2cccc(Cl)c2)N[C@H]1c1ccccc1	56
C[C@@H]1[C@H]2[C@@H]3CC[C@@H](C3)[C@H]2CN[C@H]1c1cn(Cc2ccccc2)c2ccccc12	62
O=C(Cc1cc(=O)[nH][nH]1)N/N=C/C(Cl)=C/c1ccccc1	49
c1csc(Cc2nn3c(-c4ccncc4)nnc3s2)c1	78
CCCCCCOC(=O)C[N+](C)(C)CCOC1CC2CCC1(C)C2(C)C (stereo not drawn)	52
COc1ccc(OC)c2c1cc(C(=O)N[C@H](C(=O)N1CCC[C@H]1C(=O)O)C(C)C)n2C	52
CC1(C)CC2CC(C)(CN2C(=O)c2cccs2)C1 (stereo not drawn)	-95*	Rh110 act interf=6;Apaf-1 act conf=13
COc1ccc(NC(=O)c2ccc(-c3ccc(-c4noc(C)n4)cc3C)cc2)cc1N1CCN(C)CC1	57
CC(C)n1ncc2c(C(=O)Nc3ccc(S(N)(=O)=O)cc3)cc(C3CC3)nc21	75
CCN(CC)CCOC(=O)c1ccc(N/C=C(/C#N)c2nc(-c3cc4ccccc4oc3=O)cs2)cc1	54
O=C(c1cccc(S(=O)(=O)NCc2ccccc2)c1)N1CCN(c2cccc(C(F)(F)F)c2)CC1	44
Cc1c(Cl)cccc1N=C1SCCN1C(=O)CN1C(=O)NC2(CCCC2)C1=O	40
COc1ccc2c(c1)Cc1sc(NC(=O)c3cccnc3)nc1-2	89
CC(C)(C(=O)O)c1ccc([C@H](O)CCCN2CCC(C(O)(c3ccccc3)c3ccccc3)CC2)cc1	-114*	Rh110 act interf=13;Apaf-1 act conf=12
C#CCOCCOCCOCCNc1nc(N2CCN(C(=O)C([C@@H](C)O)n3cc([C@@H](N)CCCCN)nn3)CC2)nc(N2CCN(C(=O)[C@H](CO)n3cc([C@@H](N)C(C)C)nn3)CC2)n1 (stereo partly drawn)	53
C[C@H](NC(=O)N1CCn2c1nc1ccccc12)C(=O)NC1CCCCC1	-168*	Rh110 act interf=15;Apaf-1 act conf=16
CCOC(=O)c1cc(C(=O)c2cccs2)n2ccc(C(C)=O)cc12	42
COc1cc(-c2nc(C(=O)NC3CCN(Cc4ccccc4)CC3)cc3c2[nH]c2ccccc23)cc(OC)c1OC	41
O=C(c1ccccc1)c1ccc2c(c1)OCCOCCOCCOCCO2	-208*	Rh110 act interf=1;Apaf-1 act conf=1
Oc1ccc(NCc2ccccc2OCc2ccccc2)cc1	90
O=C1C(=O)c2ccccc2C(O)=C1CCCCl	83
SMILES	Apaf-1 act	others
C/C(=N\NC(=O)Cn1ccc(C(F)(F)F)n1)c1ccc2c(c1)OCO2	-134*	Rh110 act interf=1;Apaf-1 act conf=0
CC(C)COC(=O)c1nnsc1NC(=O)Nc1ccccc1	-63*	Rh110 act interf=0;Apaf-1 act conf=14
CC(C)c1ccc(/C=N/NC(=O)c2ccccc2Cl)cc1	-194*	Rh110 act interf=1;Apaf-1 act conf=18
CC(C)Oc1ccc(N2CC(C(=O)Nc3ccc(N4CCOCC4)cc3)CC2=O)cc1 (stereo not drawn)	-107*	Rh110 act interf=8;Apaf-1 act conf=5
Cc1coc2c1C(=O)C(=O)c1c-2ccc2c(C)cccc12	96
C=CCNc1oc(-c2ccc(OCC)cc2)nc1C#N	-52*	Rh110 act interf=12;Apaf-1 act conf=15
O=C1NC(=S)N/C1=C/c1cc2c(cc1[N+](=O)[O-])OCO2	88
COc1ccc(Cl)cc1NC(=O)C(C)N1CCN(C/C=C/c2ccccc2)CC1 (stereo not drawn)	43
Cc1nc2c(=O)[nH]c(=S)n(C)c2nc1C	-263*	Rh110 act interf=9;Apaf-1 act conf=17
CC(C)CCn1c(N)c(S(=O)(=O)c2cccs2)c2nc3ccccc3nc21	51
CCOc1ccccc1OCCC(=O)NNC(=O)Cn1nc(C)cc1C	-81*	Rh110 act interf=5;Apaf-1 act conf=9
O=C1CCC(C(=O)OCC(=O)N2N=C3/C(=C/c4ccccc4)CCCC3C2c2ccccc2)N1 (stereo not drawn)	43
CC(=O)OCCCNc1cc(Sc2nc3ccccc3s2)c2nonc2c1[N+](=O)[O-]	96
COC(=O)c1c(N)n(-c2ccc(NC(C)=O)cc2)c2nc3ccccc3nc12	49
